{"source": "ChEMBL document CHEMBL2440054", "about": "“Largazole Arrests Cell Cycle at G1 Phase and Triggers Proteasomal Degradation of E2F1 in Lung Cancer Cells” (ACS Med Chem Lett, 2013)", "key": {"NCI-H460 [1]": {"test_system": "NCI-H460", "test": "Cytotoxicity against human NCI-H460 cells assessed as inhibition of colony formation pretreated for 24 hrs followed by seeding measured after 10 days by clonogenic assay", "assay_type": "functional, cell-based", "in_short": "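Soft-agar clonogenic assay. Cells pretreated 24 h with largazole or DMSO, then seeded in 0.3% soft agar upper layer over 0.6% soft agar lower layer. Colonies counted by microscope after 10 days. Mean ± SD of three independent experiments.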"}, "A549 [2]": {"test_system": "A549", "test": "Induction of apoptosis in human A549 cells assessed as decrease in pro-caspase-3 level at 0.1 uM after 48 hrs by Western blotting analysis", "assay_type": "functional, cell-based", "in_short": "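A549 cells given largazole 0.1 μM for indicated times, lysed, and Western blotted for pro-/cleaved caspase-9, caspase-8, pro-/active caspase-3 and PARP.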"}, "A549 [3]": {"test_system": "A549", "test": "Upregulation of p21 protein expression in human A549 cells at 0.1 uM after 6 hrs by Western blotting analysis in presence of Hsp90 inhibitor 17-AAG", "assay_type": "functional, cell-based", "in_short": "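A549 cells treated 6 h with 0.1 μM, with or without 1 μM 17-AAG, then lysed and Western blotted. p21 quantified by densitometry and normalized to β-actin.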"}, "[4]": {"test": "Cytotoxicity against human 16HBE cells after 48 hrs by CCK-8 assay", "assay_type": "cell-based", "conditions": "16HBE14o-", "in_short": "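Cells treated with a range of largazole concentrations for 48 h. Proliferation read by CCK-8 assay; IC50 derived from the concentration series.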"}, "[5]": {"target": "Transcription factor E2F1 (Homo sapiens) (UniProt Q01094)", "sequence (Q01094 whole entry)": "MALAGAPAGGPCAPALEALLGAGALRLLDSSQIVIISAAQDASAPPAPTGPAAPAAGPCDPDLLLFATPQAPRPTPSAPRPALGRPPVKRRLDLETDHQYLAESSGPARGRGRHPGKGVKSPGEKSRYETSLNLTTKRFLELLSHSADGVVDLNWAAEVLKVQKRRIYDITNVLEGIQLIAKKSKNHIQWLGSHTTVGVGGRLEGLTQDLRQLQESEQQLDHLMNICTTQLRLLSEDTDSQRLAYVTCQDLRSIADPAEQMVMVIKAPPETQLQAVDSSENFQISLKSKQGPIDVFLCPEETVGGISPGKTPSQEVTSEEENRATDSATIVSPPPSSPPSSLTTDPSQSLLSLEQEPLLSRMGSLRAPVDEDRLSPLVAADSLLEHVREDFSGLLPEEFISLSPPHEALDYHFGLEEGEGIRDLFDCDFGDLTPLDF", "test": "Induction of E2F1 degradation in human NCI-H1975 cells at 0.1 uM after 12 to 24 hrs by Western blotting analysis", "assay_type": "cell-based", "in_short": "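Each cell line (16-HBE, 95D, L78, H1975, H460) treated with 0.1 μM largazole for indicated times. Lysates Western blotted for E2F1.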"}, "NCI-H460 [6]": {"test_system": "NCI-H460", "test": "Cell cycle arrest in human NCI-H460 cells assessed as accumulation at G1 phase at 0.06 uM after 24 hrs by propidium iodide staining-based flow cytometric analysis (reference value: 58.9%)", "assay_type": "functional"}, "[7]": {"target": "Transcription factor E2F1 (Homo sapiens) (UniProt Q01094)", "test": "Induction of E2F1 translocation from nucleus to cytoplasm in human A549 cells at 0.1 uM after 12 to 24 hrs by DAPI staining-based immunofluorescence analysis", "assay_type": "cell-based", "in_short": "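A549 cells given 0.1 μM largazole for 12 to 24 h. Immunofluorescence with anti-E2F1 antibody, nuclei counterstained with DAPI.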"}, "[8]": {"target": "Histone deacetylase 1 (Homo sapiens) (UniProt Q13547)", "sequence (Q13547 whole entry)": "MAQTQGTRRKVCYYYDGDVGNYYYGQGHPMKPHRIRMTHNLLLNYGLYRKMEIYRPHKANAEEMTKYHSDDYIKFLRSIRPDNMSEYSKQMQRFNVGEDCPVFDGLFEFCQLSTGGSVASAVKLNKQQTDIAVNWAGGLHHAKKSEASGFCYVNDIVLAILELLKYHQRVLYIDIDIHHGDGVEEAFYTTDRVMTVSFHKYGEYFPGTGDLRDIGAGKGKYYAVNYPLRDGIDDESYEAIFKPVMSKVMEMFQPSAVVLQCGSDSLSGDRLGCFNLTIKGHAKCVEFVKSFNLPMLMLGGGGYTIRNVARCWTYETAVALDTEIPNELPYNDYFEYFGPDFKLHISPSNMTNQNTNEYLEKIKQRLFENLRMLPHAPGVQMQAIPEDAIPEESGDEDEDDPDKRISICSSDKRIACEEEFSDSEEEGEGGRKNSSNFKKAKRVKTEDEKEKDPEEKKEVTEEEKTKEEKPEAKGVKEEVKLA", "conditions": "A549, 0.1 uM"}, "NCI-H460 [9]": {"test_system": "NCI-H460", "test": "Cell cycle arrest in human NCI-H460 cells assessed as accumulation at G2 phase at 0.06 uM after 24 hrs by propidium iodide staining-based flow cytometric analysis (reference value: 9.5%)", "assay_type": "functional"}, "A549 [10]": {"test_system": "A549", "test": "Induction of apoptosis in human A549 cells assessed as increase in cleaved caspase-9 level at 0.1 uM after 48 hrs by Western blotting analysis", "assay_type": "functional, cell-based", "in_short": "(§1)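 A549 cells exposed to 0.1 μM for a time course, then lysed and Western blotted. Read-outs are pro- and cleaved caspase-9, pro- and active caspase-3, and cleaved PARP.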"}, "A549 [11]": {"test_system": "A549", "test": "Effect on cyclin D1 protein expression in human A549 cells at 0.1 uM after 6 to 36 hrs by Western blotting analysis", "assay_type": "functional, cell-based", "in_short": "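A549 cells exposed to 0.1 μM largazole over a time course, lysed, and Western blotted for cyclin D1, CDK2, CDK4, p21 and p27.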"}, "A549 [12]": {"test_system": "A549", "test": "Cell cycle arrest in human A549 cells assessed as accumulation at G2 phase at 0.06 uM after 24 hrs by propidium iodide staining-based flow cytometric analysis (reference value: 3.7%)", "assay_type": "functional"}, "[13]": {"target": "Histone deacetylase 1 (Homo sapiens) (UniProt Q13547)", "conditions": "A549, 0.1 uM", "remark": "listed apart in the source"}, "[14]": {"target": "Transcription factor E2F1 (Homo sapiens) (UniProt Q01094)", "test": "Induction of E2F1 degradation in human A549 cells at 0.1 uM after 12 hrs by Western blotting analysis in presence of proteasome inhibitor MG-132", "assay_type": "cell-based", "in_short": "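A549 cells pretreated 2 h with bortezomib (100 nM) or MG-132 (10 μM), then given largazole 0.1 μM for a further 12 h. Lysates Western blotted for E2F1.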"}, "A549 [15]": {"test_system": "A549", "test": "Induction of apoptosis in human A549 cells assessed as increase in PARP cleavage at 0.1 uM after 48 hrs by Western blotting analysis", "assay_type": "functional, cell-based", "in_short": "as §1"}, "A549 [16]": {"test_system": "A549", "test": "Cell cycle arrest in human A549 cells assessed as accumulation at G2 phase at 0.1 uM after 24 hrs by propidium iodide staining-based flow cytometric analysis (reference value: 3.7%)", "assay_type": "functional"}, "[17]": {"target": "T1, Retinoblastoma-associated protein (Homo sapiens) (UniProt P06400)", "T1 sequence (whole entry)": "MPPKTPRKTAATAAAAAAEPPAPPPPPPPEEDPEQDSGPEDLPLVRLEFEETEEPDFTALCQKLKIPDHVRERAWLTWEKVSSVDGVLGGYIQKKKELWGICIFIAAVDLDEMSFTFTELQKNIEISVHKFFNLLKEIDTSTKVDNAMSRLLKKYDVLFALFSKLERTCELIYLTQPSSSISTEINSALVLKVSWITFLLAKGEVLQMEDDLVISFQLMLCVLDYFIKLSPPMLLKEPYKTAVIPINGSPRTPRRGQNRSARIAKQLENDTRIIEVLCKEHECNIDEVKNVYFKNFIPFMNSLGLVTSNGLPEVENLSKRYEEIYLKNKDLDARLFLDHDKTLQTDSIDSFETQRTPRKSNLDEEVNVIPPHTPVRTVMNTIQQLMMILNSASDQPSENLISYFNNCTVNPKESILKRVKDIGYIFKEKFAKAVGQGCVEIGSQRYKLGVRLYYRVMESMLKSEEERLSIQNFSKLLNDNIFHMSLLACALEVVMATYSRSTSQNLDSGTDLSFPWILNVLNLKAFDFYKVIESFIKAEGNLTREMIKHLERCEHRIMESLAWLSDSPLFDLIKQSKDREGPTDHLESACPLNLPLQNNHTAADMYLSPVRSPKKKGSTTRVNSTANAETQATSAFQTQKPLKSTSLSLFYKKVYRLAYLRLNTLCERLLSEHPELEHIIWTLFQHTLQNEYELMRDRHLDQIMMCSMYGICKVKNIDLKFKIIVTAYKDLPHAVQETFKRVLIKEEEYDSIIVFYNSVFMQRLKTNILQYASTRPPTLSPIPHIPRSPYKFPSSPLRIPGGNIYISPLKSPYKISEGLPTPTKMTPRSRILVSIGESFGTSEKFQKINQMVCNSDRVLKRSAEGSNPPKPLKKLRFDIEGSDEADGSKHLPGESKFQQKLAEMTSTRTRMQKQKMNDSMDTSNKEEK", "test": "Dephosphorylation of Rb in human A549 cells assessed as increase in E2F1-HDAC1 interaction at 0.1 uM after 8 hrs by immunoprecipitation and Western blotting analysis", "assay_type": "cell-based", "in_short": "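A549 cells treated with 0.1 μM largazole for 8 h and lysed. Lysates immunoprecipitated, then Western blotted with the indicated antibodies.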"}, "[18]": {"target": "Histone deacetylase 1 (Homo sapiens) (UniProt Q13547)", "conditions": "A549, 0.01 to 1 uM"}, "[19]": {"target": "Transcription factor E2F1 (Homo sapiens) (UniProt Q01094)", "test": "Induction of E2F1 ubiquitination in human A549 cells at 0.1 uM after 8 hrs by immunoprecipitation and Western blotting analysis", "assay_type": "cell-based", "in_short": "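Lysates of A549 cells given 0.1 μM largazole for 8 h were immunoprecipitated with anti-E2F1 and probed by Western blot with anti-ubiquitin.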"}}, "note": "Active and inactive are the calls of the source. The calls are words filed in the database; no cut-off is given here."}
{"compound": "CCCCCCCC(=O)SCC/C=C/[C@@H]1CC(=O)NCc2nc(cs2)C2=N[C@@](C)(CS2)C(=O)N[C@@H](C(C)C)C(=O)O1", "note": "[LARGAZOLE]", "values": [{"measurement": "inhibition", "setting": "NCI-H460 [1]", "value": "Dose-dependent effect"}, {"measurement": "Activity", "setting": "A549 [2]", "value": "Active"}, {"measurement": "Activity", "setting": "A549 [3]", "value": "inactive"}, {"measurement": "IC50", "setting": "[4]", "value": "> 10", "unit": "µM"}, {"measurement": "Activity", "setting": "[5]", "value": "Active"}, {"measurement": "Activity", "setting": "NCI-H460 [6]", "value": 78.8, "unit": "%"}, {"measurement": "Activity", "setting": "[7]", "value": "Active"}, {"measurement": "inhibition", "setting": "[8]", "value": "Active"}, {"measurement": "Activity", "setting": "NCI-H460 [9]", "value": 10.8, "unit": "%"}, {"measurement": "Activity", "setting": "A549 [10]", "value": "Active"}, {"measurement": "Activity", "setting": "A549 [11]", "value": "inactive"}, {"measurement": "Activity", "setting": "A549 [12]", "value": 3.1, "unit": "%"}, {"measurement": "inhibition", "setting": "[13]", "value": "Active"}, {"measurement": "Activity", "setting": "[14]", "value": "inactive"}, {"measurement": "Activity", "setting": "A549 [15]", "value": "Active"}, {"measurement": "Activity", "setting": "A549 [16]", "value": 3.3, "unit": "%"}, {"measurement": "Activity", "setting": "[17]", "value": "Active"}, {"measurement": "inhibition", "setting": "[18]", "value": "Active"}, {"measurement": "Activity", "setting": "[19]", "value": "Active"}]}
